INS promoter inh: inhibitors of insulin promoter-driven GFP, primary screen, imaging, TRM-6 cells (human fetal islet line), eGFP reporter, cell count. reporter expression induced with tamoxifen. inhibition, % at 2 µM. hit rate 0.9% among 130,000;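 active = inhibition above the mean plus 3 SD, with well images judged a real hit on visual review, cut at about 60% in these data, passing the limit was not always enough; inconclusive = inhibition over the cutoff but images rejected on review; inactive = inhibition not above the cutoff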
Autophagy HCS: autophagy modulators in MEF cells, primary screen, imaging, high-content, MEF GFP-LC3. MEF GFP-LC3 puncta imaging; test concentration mostly 10 µM. calls only at 10 µM (by protocol). hit rate 0.98% among 190,000. AID 463193, 2010;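 active = percentage of spot-positive cells more than 3 SD above its plate mean, without a fluorescence outlier flag or 80% toxicity; inconclusive = no clear call, values can overlap the other calls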;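 note: spot-positive cell cutoff set from DMSO-treated cells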
Dynein transport: inhibitors of GR-EGFP nuclear translocation, primary screen, dynein cargo transport inhibitor project, imaging, high-content, 3617.4 mouse cells | z-score, hits read low | hit rate 0.47% among 220,000 | test concentration mostly 20 µM; stimulated with dexamethasone, 1 µM; active compounds read low;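 active = plate z-score of nuclear minus cytoplasmic receptor signal below a set negative limit, without overly bright fluorescence or cell loss, cut at about -3.5 in these data, passing the limit was not always enough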;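 note: z-score of nuclear minus cytoplasmic ring GR-EGFP intensity difference per well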
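Medium: Induction medium lacking tetracycline, stripped serum | Probe or stimulus: 1.0 µM final dexamethasone stimulus | Schedule: 48 h induction, then 1 h compound, then 30 min agonist, 37 °C | Signal: Automated 10x imaging of fixed Hoechst-stained cells | Evaluation: Per-cell GR-EGFP intensity, nucleus versus surrounding cytoplasmic ring, well-averaged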
Furin inh: human furin inhibitors, primary screen, biochemical, fluorescence intensity; hit rate 0.061% among 220,000; inhibition, % at 20 µM or 30 µM; AID 463115, 2010; purified furin, fluorogenic substrate cleavage; in the data active = inhibition above about 25%
Target sequence (P09958 108-714 limits assumed): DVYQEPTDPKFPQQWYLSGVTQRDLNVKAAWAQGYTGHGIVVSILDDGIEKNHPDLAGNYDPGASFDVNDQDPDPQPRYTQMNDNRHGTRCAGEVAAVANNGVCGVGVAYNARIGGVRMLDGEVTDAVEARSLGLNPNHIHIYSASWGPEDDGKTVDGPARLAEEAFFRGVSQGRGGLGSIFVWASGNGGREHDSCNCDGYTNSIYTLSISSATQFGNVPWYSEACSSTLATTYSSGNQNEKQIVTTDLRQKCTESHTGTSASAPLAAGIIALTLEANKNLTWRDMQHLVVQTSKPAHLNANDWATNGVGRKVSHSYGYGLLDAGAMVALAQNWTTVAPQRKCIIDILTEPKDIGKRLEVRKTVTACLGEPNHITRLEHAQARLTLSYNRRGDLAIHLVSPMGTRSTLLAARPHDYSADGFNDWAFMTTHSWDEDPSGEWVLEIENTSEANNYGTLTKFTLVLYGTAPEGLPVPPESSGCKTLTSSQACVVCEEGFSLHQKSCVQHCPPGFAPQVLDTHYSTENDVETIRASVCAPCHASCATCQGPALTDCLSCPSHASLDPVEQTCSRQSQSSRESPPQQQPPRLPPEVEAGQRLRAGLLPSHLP
HSV replic up: enhancers of HSV replication in host cells, fold increase, host cell viability; HSV replication augmentation in cells; maximum fold increase; hit rate 0.005% among 220,000; AID 1956, 2009; in the data active = maximum fold increase above about 1.5; inconclusive = no clear call, values can overlap the other calls; tested in PC3 cells
Insulin prom up: insulin promoter activators in MIN6 cells, imaging, high-content screening, mouse beta cells; AID 1625, 2009; hit rate 0.3% among 190,000; z-score at 5 µM; MIN6 insulin promoter-GFP reporter; active compounds read high;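 active = z-score above 3 at 5 µM with at least 500 cells counted in the well; inconclusive = wells under 500 cells, flagged as cytotoxic or low count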
The depositor's hits bear a star. Sampled rows, rich in hits. Any-hit rate of the full collection: about 2%.

Results for CC(=O)N1c2ccccc2N(Cc2ccc(C)cc2C)C(=O)C1(C)C ?
Autophagy HCS: active; Dynein transport: -1; Furin inh: -23; HSV replic up: inactive; Insulin prom up: 0.22

Results for CCCCOc1ccc(-c2nnn(CC(=O)NCc3ccco3)n2)cc1 ?
INS promoter inh: 31; Autophagy HCS: active; Dynein transport: 0.74; Furin inh: -11; HSV replic up: inactive; Insulin prom up: -1.4

Results for Cc1ccc(-c2cc(NC(=O)CCl)n(-c3ccccc3)n2)cc1 ?
INS promoter inh: 40; Autophagy HCS: active; Dynein transport: -2.2; Furin inh: -10

What do the screens show for `CNC1=C([N+](=O)[O-])CC([N+](=O)[O-])=C(N2CCNCC2)N1C`?
INS promoter inh: -55; Autophagy HCS: inactive; Dynein transport: 0.81; Furin inh: -4; HSV replic up: inactive; Insulin prom up: 0.06

What do the screens show for `CCCCOc1ccc(C(=O)C(CN2CCOCC2)c2ccccc2)cc1` (stereo not given)?
INS promoter inh: 78*; Autophagy HCS: active; Dynein transport: -2.3; Furin inh: 4; HSV replic up: inactive

What do the screens show for `CCN(CC)CCNC(=O)COc1ccc(Cl)cc1Cl`?
INS promoter inh: -49; Autophagy HCS: inactive; Dynein transport: -0.14; Furin inh: -17; Insulin prom up: -0.11

How did CC(=O)Nc1ccc(-n2nnnc2SCC(=O)NCc2cccs2)cc1 do in these assays?
INS promoter inh: -14; Autophagy HCS: inactive; Dynein transport: 2; Furin inh: -15; HSV replic up: inactive

Results for O=C1c2ccccc2C(=O)N1Nc1ccccc1 ?
INS promoter inh: 4; Autophagy HCS: inactive; Dynein transport: 0.45; Furin inh: -14

How did CC1CCCC(C)N1/N=C/c1ccccc1C(=O)O (stereo not given) do in these assays?
INS promoter inh: 72*; Autophagy HCS: inactive; Dynein transport: -1.3; Furin inh: -19; HSV replic up: inactive; Insulin prom up: 2

Results for CCOC(=O)c1[nH]cnc1C(=O)Nc1cccc(Cl)c1 ?
Autophagy HCS: inactive; Dynein transport: -0.056; Furin inh: -21; HSV replic up: inactive; Insulin prom up: -0.41

Results for COc1cc2c(cc1OC)C(C)N(C(=O)c1cccs1)CC2 (stereo not given) ?
Autophagy HCS: inactive; Dynein transport: -0.17; Furin inh: -2; HSV replic up: inactive; Insulin prom up: 0.49

Results for CC1=Nn2c(nnc2-c2ccccc2Cl)SC1 ?
INS promoter inh: 88*; Autophagy HCS: inactive; Dynein transport: -0.96; Furin inh: -14; HSV replic up: inactive; Insulin prom up: -0.43

What do the screens show for `CCOC(=O)c1ccc(NC2=CC(=O)CC(c3ccco3)C2)cc1` (stereo not given)?
Autophagy HCS: inactive; Dynein transport: 0.29; Furin inh: -14; HSV replic up: inactive; Insulin prom up: -0.22

Results for CCOC(=O)C1CCN(C(=O)Nc2ccc(OC(F)(F)F)cc2)CC1 ?
Dynein transport: 0.53; Furin inh: -20; HSV replic up: inactive; Insulin prom up: -0.22

How did CN(Cc1nc2ccccc2n1C)S(=O)(=O)c1ccc(F)cc1 do in these assays?
INS promoter inh: 93*; Autophagy HCS: inactive; Dynein transport: -0.097; Furin inh: -13; HSV replic up: inactive; Insulin prom up: -0.34

What do the screens show for `O=S(=O)(Nc1ccc(N2CCCCC2)cc1)c1cccs1`?
Autophagy HCS: inactive; Dynein transport: -0.9; Furin inh: -18; HSV replic up: inactive; Insulin prom up: -0.52

Results for CCOC(=O)c1c(-c2ccccc2)csc1NC(=O)CSc1ccccc1 ?
Autophagy HCS: inactive; Dynein transport: -0.52; Furin inh: -12; HSV replic up: inactive; Insulin prom up: 0.03

How did CCn1c(=O)n(-c2ccc(Cl)cc2)c(=O)c2c3c(sc21)COC(C)(C)C3 do in these assays?
INS promoter inh: 74*; Autophagy HCS: inactive; Dynein transport: 0.66; Furin inh: -18; HSV replic up: inactive; Insulin prom up: 0.85

How did O=C(O)C12CC3CC(C1)CC(n1cnc(Cl)n1)(C3)C2 do in these assays?
INS promoter inh: 100*; Autophagy HCS: inactive; Dynein transport: -0.68; Furin inh: -16; HSV replic up: inactive

How did O=C(CCCn1c(=O)oc2ccccc21)N1CCc2ccccc2C1 do in these assays?
Autophagy HCS: active; Dynein transport: -0.94; Furin inh: -14; HSV replic up: inactive; Insulin prom up: 0.11

Results for COc1ccc(C2C(C#N)=C(N)Oc3cc(O)ccc32)cc1OC (stereo not given) ?
Autophagy HCS: inactive; Dynein transport: -0.14; Furin inh: -27; HSV replic up: inactive; Insulin prom up: 0.52

Results for C[C@@H](C(=O)Nc1cccc(S(=O)(=O)N2CCOCC2)c1)N1C(=O)C2CC=CCC2C1=O (stereo not given in full) ?
INS promoter inh: 32; Autophagy HCS: inactive; Dynein transport: -0.7; Furin inh: -22; HSV replic up: inactive; Insulin prom up: 0.06

How did Oc1c(C=C2N=c3ccccc3=N2)sc(=S)n1-c1ccccc1 do in these assays?
Autophagy HCS: inactive; Dynein transport: 0.32; Furin inh: -11; HSV replic up: inactive; Insulin prom up: -0.2

How did N#C/C(=C\c1ccc(N2CCOCC2)o1)C(=O)NC1CCCCC1 do in these assays?
Dynein transport: 0.14; Furin inh: 16; Insulin prom up: 1.9

What do the screens show for `CCOC(=O)c1sc(NC(=O)c2sccc2C)cc1C`?
INS promoter inh: 13; Autophagy HCS: inactive; Dynein transport: -5.6; Furin inh: -10; HSV replic up: inactive; Insulin prom up: 3.1*

Results for COc1cccc(/C=N/NC(=O)c2oc3nc(-c4ccccc4)cc(-c4ccco4)c3c2N)c1 ?
Dynein transport: -0.51; Furin inh: -15; HSV replic up: inactive

What do the screens show for `CSCC[C@H](NC(=O)Nc1cccc(Br)c1)C(=O)O`?
Dynein transport: -0.72; Furin inh: -15; HSV replic up: inactive; Insulin prom up: -0.04

How did O=C(Nc1cccnc1)c1ccc(-c2ccc(Cl)cc2)o1 do in these assays?
INS promoter inh: 6; Autophagy HCS: active; Dynein transport: 0.24; Furin inh: -5; HSV replic up: inactive; Insulin prom up: 0.06

Results for CCCn1c(N)c(C(=O)CSc2nc(C)cs2)c(=O)[nH]c1=O ?
INS promoter inh: 77*; Autophagy HCS: inactive; Dynein transport: -0.36; Furin inh: -10; HSV replic up: inactive; Insulin prom up: -0.39
